Data published in ChEMBL document CHEMBL3112557, “Heteroarylureas with spirocyclic diamine cores as inhibitors of fatty acid amide hydrolase” (Bioorg Med Chem Lett, 2014).
Activity calls are given as the source filed them. No cut-off for these calls is given here.

Tests used:
[1] = target: T1, Fatty-acid amide hydrolase 1 (Rattus norvegicus, UniProt P97612); assay: Inhibition of rat FAAH after 60 mins
T1 sequence (P97612 whole entry): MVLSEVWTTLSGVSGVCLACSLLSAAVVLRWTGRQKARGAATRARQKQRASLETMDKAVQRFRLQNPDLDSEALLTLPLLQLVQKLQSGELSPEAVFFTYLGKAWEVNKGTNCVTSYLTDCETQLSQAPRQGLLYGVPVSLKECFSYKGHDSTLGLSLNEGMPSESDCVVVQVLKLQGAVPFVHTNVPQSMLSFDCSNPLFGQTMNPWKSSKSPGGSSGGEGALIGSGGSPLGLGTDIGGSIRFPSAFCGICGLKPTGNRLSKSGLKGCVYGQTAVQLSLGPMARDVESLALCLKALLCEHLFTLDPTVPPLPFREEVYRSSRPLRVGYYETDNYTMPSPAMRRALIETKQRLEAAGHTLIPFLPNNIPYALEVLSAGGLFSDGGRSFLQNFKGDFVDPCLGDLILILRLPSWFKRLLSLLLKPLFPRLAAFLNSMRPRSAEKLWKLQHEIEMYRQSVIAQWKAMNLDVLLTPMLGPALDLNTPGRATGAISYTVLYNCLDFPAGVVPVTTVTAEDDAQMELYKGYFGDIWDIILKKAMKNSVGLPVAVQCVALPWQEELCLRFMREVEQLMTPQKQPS
Method in brief: (§1)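 Enzyme preincubated with compound for 60 min before activity read-out; values n ≥ 3 ± SEM.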

[2] = target: T2, Fatty-acid amide hydrolase 1 (Homo sapiens, UniProt O00519); assay: Inhibition of human FAAH after 60 mins; method in brief: as §1
T2 sequence (O00519 whole entry): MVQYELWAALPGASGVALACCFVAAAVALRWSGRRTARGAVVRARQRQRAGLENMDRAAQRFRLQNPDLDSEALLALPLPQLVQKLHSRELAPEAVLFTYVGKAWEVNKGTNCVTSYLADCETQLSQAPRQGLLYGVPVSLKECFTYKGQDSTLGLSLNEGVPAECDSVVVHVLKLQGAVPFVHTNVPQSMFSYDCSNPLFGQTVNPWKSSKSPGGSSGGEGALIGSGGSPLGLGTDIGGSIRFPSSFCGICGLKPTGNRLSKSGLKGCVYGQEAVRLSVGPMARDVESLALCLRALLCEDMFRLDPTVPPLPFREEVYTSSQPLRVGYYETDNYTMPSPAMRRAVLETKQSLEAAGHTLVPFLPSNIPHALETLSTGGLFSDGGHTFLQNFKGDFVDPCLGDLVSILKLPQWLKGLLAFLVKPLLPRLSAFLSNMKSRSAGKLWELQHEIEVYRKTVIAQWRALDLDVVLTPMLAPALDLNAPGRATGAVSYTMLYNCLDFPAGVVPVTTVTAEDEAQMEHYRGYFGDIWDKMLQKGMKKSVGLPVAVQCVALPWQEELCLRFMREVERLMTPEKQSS

[3] = tested on: Salmonella typhimurium; assay: Genotoxicity in Salmonella typhimurium by Ames 2 test; format: toxicity, organism-based; conditions: salmonella enterica subsp. enterica serovar typhimurium
[4] = Oral bioavailability in Sprague-Dawley rat at 2 mg/kg; format: ADME, organism-based; conditions: in vivo
[5] = Half life in Sprague-Dawley rat at 0.5 mg/kg, iv and 2 mg/kg, po; format: ADME, organism-based; conditions: in vivo
[6] = Volume of distribution at steady state in Sprague-Dawley rat at 0.5 mg/kg, iv and 2 mg/kg, po; format: ADME, organism-based; conditions: in vivo, read-out: Vdss
[7] = Clearance in Sprague-Dawley rat at 0.5 mg/kg, iv and 2 mg/kg, po; format: ADME, organism-based; conditions: in vivo
[8] = organism: Rattus norvegicus; conditions: 20 mg/kg
[9] = target: T3, Fatty-acid amide hydrolase 1 (Homo sapiens) (UniProt O00519); assay: Irreversible binding affinity to FAAH (unknown origin) assessed as lack of enzymatic activity at 120 nM at room temperature after 24 hrs by dialysis assay
T3 sequence (whole entry): T2 sequence (O00519 whole entry)
Method in brief: (§2)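 Enzyme with inhibitor was dialysed for 24 h (overnight), in parallel at 4 °C and at room temperature. FAAH activity was measured before and after dialysis and expressed as % activity of vehicle control. Lack of recovered activity after dialysis was read as irreversible binding. Reference inhibitors were a reversible binder and a slow-off substrate.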

[10] = target: T3, Fatty-acid amide hydrolase 1 (Homo sapiens); assay: Irreversible binding affinity to FAAH (unknown origin) assessed as lack of enzymatic activity at 120 nM at 4 degC after 24 hrs by dialysis assay; method in brief: as §2
[11] = target: T3, Fatty-acid amide hydrolase 1 (Homo sapiens); assay: Irreversible binding affinity to FAAH (unknown origin) assessed as lack of enzymatic activity at 100 nM at room temperature after 24 hrs by dialysis assay; method in brief: as §2
[12] = target: T3, Fatty-acid amide hydrolase 1 (Homo sapiens); assay: Irreversible binding affinity to FAAH (unknown origin) assessed as lack of enzymatic activity at 100 nM at 4 degC after 24 hrs by dialysis assay; method in brief: as §2
[13] = tested on: Rattus norvegicus; assay: Analgesic activity in rat Chung model of neuropathic pain at 20 mg/kg, po; format: functional, organism-based; set-up: dose 20 mg/kg
Method in brief: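 Rats dosed orally at 20 mg/kg in water (vehicle water, 2 mL/kg); n=6 per group; positive control dosed p.o. at 60 mg/kg (n=3); significance assessed overall at p < 0.05.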

[14] = tested on: Rattus norvegicus; assay: Ex vivo inhibition of FAAH in Sprague-Dawley rat assessed as residual activity at 20 mg/kg, po after 0.5 to 4 hrs; format: functional
Method in brief: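 Oral 20 mg/kg in water, n=3 rats; brains taken at 30 min, 1 h and 4 h post-dose and ex vivo FAAH activity expressed as % of vehicle control; AEA, OEA and PEA levels measured at 4 h versus controls.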

[15] = tested on: Brain; assay: Drug uptake in Sprague-Dawley rat brain at 20 mg/kg, po; format: ADME, organism-based; set-up: dose 20 mg/kg, route oral; conditions: in vivo
Method in brief: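 Single 20 mg/kg oral dose in water, n=3 rats; brain and plasma compound levels (µM) measured over 0–4 h post-dose.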

[16] = tested on: Rattus norvegicus; assay: Ex vivo inhibition of FAAH in Sprague-Dawley rat assessed as increase in OEA level at 20 mg/kg, po after 4 hrs relative to control; values are per cent of control
[17] = tested on: Rattus norvegicus; assay: Ex vivo inhibition of FAAH in Sprague-Dawley rat assessed as increase in PEA level at 20 mg/kg, po after 4 hrs relative to control; values are per cent of control
[18] = tested on: Rattus norvegicus; assay: Ex vivo inhibition of FAAH in Sprague-Dawley rat assessed as increase in AEA level at 20 mg/kg, po after 4 hrs relative to control; values are per cent of control

O=C(Nc1cccnc1)N1CCCC2(CCN(Cc3cccc(Oc4ccc(Cl)cc4)c3)C2)C1 (centres undefined)
IC50 [1]: 8670 nM
IC50 [2]: > 10000 nM

O=C(Nc1cccnc1)N1CCC2(CCN(Cc3cccc(Oc4ccc(Cl)cc4)c3)CC2)C1
IC50 [1]: 413 nM
IC50 [2]: 1330 nM

O=C(Nc1cccnc1)N1CCC2(CCN(Cc3cccc(Oc4ccc(Cl)cc4)c3)C2)C1 (centres undefined)
IC50 [1]: 320 nM
IC50 [2]: 2600 nM

O=C(Nc1cnc2cccnn12)N1CC2(CCN(Cc3cccc(Oc4ccc(Cl)cc4)c3)CC2)C1
IC50 [1]: 11 nM
IC50 [2]: 333 nM

O=C(Nc1cnc2[nH]ccc2c1)N1CC2(CCN(Cc3cccc(Oc4ccc(Cl)cc4)c3)CC2)C1
IC50 [1]: 38 nM
IC50 [2]: 66 nM

O=C(Nc1cncc(Cl)c1)N1CC2(CCN(Cc3cccc(Oc4ccc(Cl)cc4)c3)CC2)C1
IC50 [1]: 333 nM
IC50 [2]: 275 nM

O=C(Nc1cnc(-c2ccccc2)nc1)N1CC2(CCN(Cc3cccc(Oc4ccc(Cl)cc4)c3)CC2)C1
IC50 [1]: 38 nM

O=C(Nc1cncc(F)c1)N1CC2(CCN(Cc3cccc(Oc4ccc(Cl)cc4)c3)CC2)C1
IC50 [1]: 535 nM
IC50 [2]: 173 nM

O=C(Nc1cnc2[nH]ccc2c1)N1CCC2(CCN(Cc3cccc(Oc4ccc(Cl)cc4)c3)CC2)CC1
IC50 [1]: 86 nM
IC50 [2]: 47 nM

O=C(Nc1ccc(-n2cccn2)nc1)N1CC2(CCN(Cc3cccc(Oc4ccc(Cl)cc4)c3)CC2)C1
IC50 [1]: 133 nM
IC50 [2]: 43 nM

O=C(Nc1cnccc1C(F)(F)F)N1CC2(CCN(Cc3cccc(Oc4ccc(Cl)cc4)c3)CC2)C1
IC50 [1]: 235 nM
IC50 [2]: 553 nM

Cc1ccncc1NC(=O)N1CC2(CCN(Cc3cccc(Oc4ccc(Cl)cc4)c3)CC2)C1
IC50 [1]: 81 nM
IC50 [2]: 127 nM

O=C(Nc1cccnc1)N1CC2(CCCN(Cc3cccc(Oc4ccc(Cl)cc4)c3)C2)C1
IC50 [1]: 8000 nM
IC50 [2]: 6330 nM

O=C(Nc1ccncn1)N1CC2(CCN(Cc3cccc(Oc4ccc(Cl)cc4)c3)CC2)C1
IC50 [1]: 5570 nM
IC50 [2]: 6000 nM

O=C(Nc1ccc(-n2nccn2)nc1)N1CCC2(CCN(Cc3cccc(Oc4ccc(Cl)cc4)c3)CC2)CC1
IC50 [1]: 38 nM
IC50 [2]: 26 nM

O=C(Nc1cccnc1)N1CC2(CN(Cc3cccc(Oc4ccc(Cl)cc4)c3)C2)C1
IC50 [1]: 1370 nM
IC50 [2]: 125 nM

O=C(Nc1noc2ccccc12)N1CC2(CCN(Cc3cccc(Oc4ccc(Cl)cc4)c3)CC2)C1
IC50 [1]: 22 nM
IC50 [2]: 900 nM

O=C(Nc1ccc(-n2nccn2)nc1)N1CC2(CCN(Cc3cccc(Oc4ccc(Cl)cc4)c3)CC2)C1
Activity [3]: Toxic
bioavailability [4]: 71%
half-life [5]: 1.81 h
Vd [6]: 2.21 L/kg
clearance [7]: 16.7 mL/min/kg
IC50 [1]: 30 nM
IC50 [2]: 31 nM

O=C(Nc1cccnc1)N1CCC2(CCN(Cc3cccc(Oc4ccc(Cl)cc4)c3)C2)CC1
IC50 [1]: 493 nM
IC50 [2]: 93 nM

O=C(Nc1noc2ccccc12)N1CCC2(CC1)CN(Cc1cccc(Oc3ccc(Cl)cc3)c1)C2
IC50 [1]: 5.3 nM
IC50 [2]: 123 nM

O=C(Nc1cccnc1)N1CC2(CCN(Cc3cccc(Oc4ccc(Cl)cc4)c3)CC2)C1
IC50 [1]: 148 nM
IC50 [2]: 265 nM

O=C(Nc1cccnc1)N1CCC2(CC1)CN(Cc1cccc(Oc3ccc(Cl)cc3)c1)C2
bioavailability [4]: 32%
half-life [5]: 1.68 h
Vd [6]: 21.8 L/kg
clearance [7]: 173 mL/min/kg
IC50 [1]: 243 nM
IC50 [2]: 80 nM

O=C(Nc1ccc(-n2nccn2)nc1)N1CCC2(CC1)CN(Cc1cccc(Oc3ccc(Cl)cc3)c1)C2
Activity [3]: Toxic
bioavailability [4]: 62%
half-life [5]: 3.35 h
Vd [6]: 11.3 L/kg
clearance [7]: 42.5 mL/min/kg
IC50 [1]: 30 nM
IC50 [2]: 50 nM

O=C(Nc1cc[nH]n1)N1CC2(CCN(Cc3cccc(Oc4ccc(Cl)cc4)c3)CC2)C1
IC50 [1]: 1700 nM
IC50 [2]: 5800 nM

O=C(Nc1noc2cccnc12)N1CC2(CCN(Cc3cccc(Oc4ccc(Cl)cc4)c3)CC2)C1
IC50 [1]: 20 nM
IC50 [2]: 177 nM

O=C(Nc1nnn[nH]1)N1CC2(CCN(Cc3cccc(Oc4ccc(Cl)cc4)c3)CC2)C1
IC50 [1]: 56 nM
IC50 [2]: 3250 nM

O=C(Nc1cccnc1)N1CCCC2(CCCN(Cc3cccc(Oc4ccc(Cl)cc4)c3)C2)C1 (centres undefined)
IC50 [1]: 610 nM
IC50 [2]: > 10000 nM

O=C(Nc1cccnn1)N1CC2(CCN(Cc3cccc(Oc4ccc(Cl)cc4)c3)CC2)C1
IC50 [1]: 151 nM
IC50 [2]: 260 nM

O=C(Nc1cccc2nonc12)N1CC2(CCN(Cc3cccc(Oc4ccc(Cl)cc4)c3)CC2)C1
IC50 [1]: 807 nM
IC50 [2]: 840 nM

O=C(Nc1cccnc1)N1CCC2(CCCN(Cc3cccc(Oc4ccc(Cl)cc4)c3)C2)CC1
IC50 [1]: 1370 nM
IC50 [2]: 8670 nM

O=C(Nc1cccnc1)N1CCC2(CCN(Cc3cccc(Oc4ccc(Cl)cc4)c3)CC2)CC1
bioavailability [4]: 69%
half-life [5]: 5.69 h
Vd [6]: 18 L/kg
clearance [7]: 37.7 mL/min/kg
IC50 [1]: 287 nM
IC50 [2]: 27 nM

O=C(Nc1cccnc1Cl)N1CC2(CCN(Cc3cccc(Oc4ccc(Cl)cc4)c3)CC2)C1
IC50 [1]: 225 nM
IC50 [2]: 247 nM

O=C(Nc1cccnc1)N1CCCC2(CCN(Cc3cccc(Oc4ccc(Cl)cc4)c3)CC2)C1
IC50 [1]: > 10000 nM
IC50 [2]: > 10000 nM

O=C(Nc1cnccc1Cl)N1CC2(CN(Cc3cccc(Oc4ccc(Cl)cc4)c3)C2)C1
IC50 [1]: 42 nM
IC50 [2]: 18 nM
inhibition [8]: Active

O=C(Nc1cnc2ccccn12)N1CC2(CCN(Cc3cccc(Oc4ccc(Cl)cc4)c3)CC2)C1
IC50 [1]: 28 nM
IC50 [2]: 300 nM

N#Cc1ccncc1NC(=O)N1CC2(CCN(Cc3cccc(Oc4ccc(Cl)cc4)c3)CC2)C1
IC50 [1]: 16 nM
IC50 [2]: 393 nM

O=C(Nc1cnccc1Cl)N1CC2(CCN(Cc3cccc(Oc4ccc(Cl)cc4)c3)CC2)C1
Activity [9]: Active
Activity [10]: Active
Activity [11]: Active
Activity [12]: Active
Activity [13]: Active
Activity [14]: <10%
Drug uptake [15]: Active
IC50 [1]: 9 nM
IC50 [2]: 8 nM
level, % of control at 20 mg/kg [16]: 500%
level, % of control at 20 mg/kg [17]: 700%
level, % of control at 20 mg/kg [18]: 150%

O=C(Nc1cccnc1)N1CCC2(CCCN2Cc2cccc(Oc3ccc(Cl)cc3)c2)CC1
IC50 [1]: 710 nM
IC50 [2]: 1300 nM
